High-throughput results as filed in PubChem.
KCNQ1 block = blocks the human KCNQ1 potassium channel. actives 1.3% (n = 310,000). CHO-K1 KCNQ1, FluxOR thallium flux fluorescence; stronger effect = higher value. B-score at 10 µM;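 active = compounds whose thallium flux B-score, printed positive for inhibition, exceeds three library SD while starting fluorescence stays within three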;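 also: channel opened by potassium depolarization with thallium stimulus after 20 min compound exposure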
hERG protect = hERG (human) protection from proarrhythmic block; Q12809; CHO-hERG, FluxOR thallium flux, dofetilide IC70 present; activation (rescue from dofetilide block), less the hit threshold, % at 10 µM; actives 0.51% (n = 310,000);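 active = activation above the mean of controls blocked by dofetilide plus 5 SD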;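 also: thallium influx through hERG after potassium depolarization seen as dye fluorescence rise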
PHOSPHO1 inh = inhibitors of human PHOSPHO1 phosphatase; Q8TCT1; recombinant PHOSPHO1, absorbance phosphatase assay; inhibition, % at 13.3 µM; actives 1.1% (n = 290,000); AID 1565; in the data active = inhibition above about 60%
KCNQ1 pot = human KCNQ1 channel potentiation or activation | P51787 | CHO-K1 KCNQ1, thallium flux FluxOR fluorescence; stronger effect = higher value | B-score at 10 µM | actives 0.35% (n = 310,000);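 active = fluorescence ratio B-score, a plate-corrected score, at least three library SD, with initial intensity B-score within 5 SD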
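Assay system: CHO-K1 cells stably expressing KCNQ1. Medium: assay buffer for compound exposure, DMSO matched across wells. Timing: 37 °C overnight plating, 90-min dark dye load, 20-min compound pretreatment. Signal: kinetic FluxOR fluorescence, 10 s baseline plus 110 s post-stimulus.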
KCNK3 block = human KCNK3 channel inhibition, primary screen; B-score at 10 µM; actives 0.84% (n = 340,000); AID 602410; O14649; CHO-KCNK3 thallium flux, FluxOR fluorescence; stronger effect = lower value;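 active = B-score under library mean minus 4 SD, starting fluorescence ratio at most library mean plus 5 SD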;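 also: more negative B-score means stronger inhibition of thallium flux through KCNK3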
Target sequence (O14649 whole entry, looked up): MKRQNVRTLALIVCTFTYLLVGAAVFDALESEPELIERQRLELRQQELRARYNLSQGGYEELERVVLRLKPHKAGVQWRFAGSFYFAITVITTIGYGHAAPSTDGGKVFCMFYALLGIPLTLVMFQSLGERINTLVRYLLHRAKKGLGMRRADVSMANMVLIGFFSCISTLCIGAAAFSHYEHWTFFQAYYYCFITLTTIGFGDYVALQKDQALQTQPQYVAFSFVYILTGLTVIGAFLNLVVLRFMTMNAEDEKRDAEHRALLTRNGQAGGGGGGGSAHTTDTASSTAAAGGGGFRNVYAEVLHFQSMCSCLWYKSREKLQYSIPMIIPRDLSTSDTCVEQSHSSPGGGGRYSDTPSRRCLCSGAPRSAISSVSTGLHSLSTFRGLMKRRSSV
KCNK9 inh = human KCNK9 channel inhibition | Q9NPC2 | HEK293 KCNK9, FluxOR thallium flux fluorescence; stronger effect = lower value | actives 1.2% (n = 310,000) | AID 488922 | B-score at 10 µM;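 active = ratio B-score over 3 SD below the library mean, with starting fluorescence within 5 SD of its mean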;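 also: negative B-score means less thallium flux so channel inhibition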
* hit, by the source's call; i = inactive; nt = not tested or not shown. In the library only some 4% were active in any assay of this set; here they are far more common.

SMILES	KCNQ1 block	hERG protect	PHOSPHO1 inh	KCNQ1 pot	KCNK3 block	KCNK9 inh
CCC(NC(=S)NC1CCCCC1)c1ccc(C(C)C)cc1 (stereo unspecified)	10*	-9	38	i	i	i
COc1ccccc1/C=C/C=N/n1c(-c2ccc(C)cc2)n[nH]c1=S	i	-10	86*	i	i	i
COCCNC(=O)c1onc(CSc2cc(C)cc(C)c2)c1C(=O)O	i	-7	46	i	i	i
COc1cc(S(=O)(=O)NCCN2CCOCC2)ccc1-n1cnnn1	i	-3	32	i	i	i
Clc1cccc(Nc2ncnc3ccc(Br)cc23)c1	i	-2	62*	i	i	i
CCOC(=O)c1c(CC(C)C)csc1N	i	-11	23	i	i	i
COc1cc(C(c2nnnn2C(C)(C)C)N2CCN(c3nc4ccccc4s3)CC2)ccc1O (stereo unspecified)	i	-12	61*	i	i	i
COCCCNc1nc2c(c(=O)[nH]c(=O)n2C)n1CC(O)COc1ccccc1 (stereo unspecified)	i	-12	92*	i	i	i
COc1cc(C2C(C#N)=C(N)Oc3n[nH]c(-c4cccs4)c32)cc(OC)c1O (stereo unspecified)	i	-13	30	i	i	i
Cn1c(N2CCN(S(=O)(=O)c3ccc(F)cc3)CC2)nc2ccccc21	i	-6	19	i	i	i
CC(C)C(=O)N=c1sc2cc(F)cc(F)c2n1C	i	-8	-15	i	i	i
Oc1c(Cl)cc(Cl)cc1C=Nc1ccc2c(c1)OCCO2	i	1	-1	8*	i	i
COC(=O)c1ccc2ccn(CC(=O)NC3CCCCC3)c2c1	i	-7	22	i	i	i
Cc1ccc(NC(=O)C(C)OC(=O)CCN=C2NS(=O)(=O)c3ccccc32)cc1 (stereo unspecified)	i	-3	nt	i	i	i
Cc1ccccc1N(C)S(=O)(=O)c1nnc(NC(=O)c2ccccc2F)s1	i	-9	64*	i	i	i
CCOC(=O)CSc1nnc(NCC(=O)OC)c(=O)[nH]1	i	-14	-1	i	i	i
O=C(NC(=S)Nc1nc(-c2ccccc2)cs1)c1ccco1	i	25*	27	30*	i	i
COc1ccc(C2CC(c3ccc(F)cc3)=NN2c2ccccc2)cc1OC (stereo unspecified)	12*	-3	-167	i	i	i
Cc1ccc(C(=O)NC(C)c2ccc(-n3ccnc3)cc2)cc1 (stereo unspecified)	i	-4	20	i	i	i
COC(=O)c1ccc(C(=O)OC)c(NC(=O)COC(=O)C2CC2C)c1 (stereo unspecified)	i	-15	3	i	i	i
Cc1cc(NC(=O)c2ccc(Cn3nc(C)c(Br)c3C)o2)no1	i	0	-1	i	i	i
CCCOc1ccc(C(=O)NC(=S)Nc2nc3ccc(C)cc3s2)cc1	nt	nt	0	nt	nt	nt
O=C(NNc1nc(Nc2ccccc2)nc(N2CCOCC2)n1)Nc1ccc(Cl)cc1	i	-4	12	i	i	i
CC(C)COc1ccc(C(=O)NC(CC(C)C)C(=O)O)cc1 (stereo unspecified)	i	-3	-6	i	i	i
OCc1ccccc1N=c1ssnc1Cl	i	-3	91*	i	nt	i
SMILES	KCNQ1 block	hERG protect	PHOSPHO1 inh	KCNQ1 pot	KCNK3 block	KCNK9 inh
CN(C)CCCN(C(=O)CCOc1ccccc1)c1nc2c(F)cccc2s1	i	-14	-20	18*	i	i
Cc1occc1C(=O)NNC(=S)NC(=O)COc1ccc(Cl)cc1Cl	i	62*	8	75*	i	i
COc1ccc(NC(=O)N2CCC(C(=O)c3ccc4c(c3)OCCO4)CC2)cc1	i	-4	35	i	i	i
CC1CCCN(C(=O)C2CCN(c3nc(-c4ccccc4)nc4c3CCC4)CC2)C1 (stereo unspecified)	i	-11	66*	i	i	i
CC(C)COc1nc2ccccc2nc1N1CCN(C)CC1	i	-13	48	i	i	i
COC(=O)/C=C1\OC(c2ccccc2)=CC1=O	8*	-34	-28	i	nt	i
C=CC[C@H](CC(=O)N(CCO)Cc1ccccc1)C(=O)N[C@H](COC(=O)[C@@H](CC=C)Cc1ccc(F)cc1)Cc1c[nH]c2ccccc12	nt	nt	nt	nt	i	nt
COCCN1C(=O)C(CC(=O)Nc2ccc(C(C)=O)cc2)SC1=Nc1ccccc1 (stereo unspecified)	i	-21	10	i	i	i
CCCC1(C(=O)O)NC(c2ccccc2O)C2C(=O)N(Cc3ccccc3)C(=O)C21 (stereo unspecified)	i	-4	24	i	i	i
CCOC(=O)c1c(NC(=S)NCCc2ccccc2)sc2c1CC(C(C)C)OC2 (stereo unspecified)	i	1	-6	8*	i	i
CCOC(=O)C1(CCc2ccccc2)CCN(Cc2ccc(C(=O)OC)cc2)CC1	i	-15	45	i	i	i
O=c1[nH]c2ccc(S(=O)(=O)N3CCN(c4ccccc4)CC3)cc2[nH]c1=O	i	-9	-118	i	i	i
COc1ccccc1CNC(=O)Cn1cccc1C(=O)c1ccccc1C	i	-8	75*	i	i	i
COc1cc(C(=O)c2nccc3cc(OC)c(OC)cc23)c([N+](=O)[O-])cc1OC	i	5.9*	-35	i	i	i
C#CCOCCOCCOCCNc1nc(N2CCN(C(=O)[C@H](C(C)C)n3cc(CCO)nn3)CC2)nc(N2CCN(C(=O)[C@H](Cc3ccc(O)cc3)n3cc(CCO)nn3)CC2)n1	nt	nt	nt	nt	i	nt
CCOc1cc(/C=N/NC(=O)CN2CCCCC2)ccc1OCc1ccccc1	i	-10	-30	i	i	i
COc1ccccc1OCCNc1cc(N2CCCCC2)ccc1[N+](=O)[O-]	6*	-7	-32	i	i	-6.8*
CCOC(=O)COc1ccc(S(=O)(=O)NCC2CCCO2)cc1 (stereo unspecified)	i	0	197*	i	i	i
Cc1cc(C(=O)CCl)c(C)n1-c1cccc([N+](=O)[O-])c1	i	-10	17	11*	i	i
Cc1ccc(C(=O)c2cc([N+](=O)[O-])ccc2N2CCCCC2)cc1	i	-12	-9	i	i	-7.4*
